Source: ChEMBL document CHEMBL1151458, “Comparative analysis of the bactericidal activities of amphibian peptide analogues against multidrug-resistant nosocomial bacterial strains” (2008)
Activity calls are given as the source filed them. The calls are words filed in the database; no cut-off is given here.

Assays:
Pseudomonas aeruginosa [1] = test: Bactericidal activity against Pseudomonas aeruginosa isolate 2 with AMP-CFZ-CIP-CTX-CXM-GEN-LVX-IPM-MEM-SXT-TET resistance phenotype assessed as concentration required for >= 3 log10 CFU/ml reduction in viable bacteria in sodium phosphate buffer at pH 7.4 after 1.5 hrs by liquid microdilution assay; format: functional
Procedure, shortened: (§1)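 Clinical multidrug-resistant isolates grown to mid-log in tryptone soy broth and stored frozen. Exponential cells resuspended in 10 mM sodium phosphate buffer, pH 7.4, at 1 × 10^7 CFU/ml; 10 μl incubated with graded peptide concentrations in 100 μl at 37°C for 1.5 h. Plated on tryptone soy agar, CFU read after 24 h at 37°C. Peptide stocks in 20% ethanol.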

Pseudomonas aeruginosa [2] = test: Bactericidal activity against Pseudomonas aeruginosa isolate 3 with AMP-CFZ-CTX-CIP-GEN-IPM-LVX-SXT-TET-TOB resistance phenotype assessed as concentration required for >= 3 log10 CFU/ml reduction in viable bacteria in sodium phosphate buffer at pH 7.4 after 1.5 hrs by liquid microdilution assay; format: functional; procedure, shortened: as §1
Enterococcus faecium [3] = test: Bactericidal activity against Enterococcus faecium isolate 3 with AMP-CIP-CTX-ERY-GEN-LVX-SXT-TEC-VAN resistance phenotype assessed as concentration required for >= 3 log10 CFU/ml reduction in viable bacteria in 20% heat-inactivated human serum after 1.5 hrs by liquid microdilution assay; format: functional
Procedure, shortened: (§2)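 The buffer microdilution kill assay (1 × 10^7 CFU/ml mid-log cells, 10 μl in 100 μl, 37°C, 1.5 h, CFU on tryptone soy agar after 24 h) with serum added to 20% or 40% final. Serum was pooled from five healthy donors, clotted at room temperature, spun at 300 × g and heat-inactivated at 56°C for 30 min.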

Staphylococcus aureus [4] = test: Bactericidal activity against Staphylococcus aureus isolate 1 with AMC-AMP-CIP-ERY-GEN-OXA-RIF resistance phenotype assessed as concentration required for >= 3 log10 CFU/ml reduction in viable bacteria in 20% heat-inactivated human serum after 1.5 hrs by liquid microdilution assay; format: functional; procedure, shortened: as §2
[5] = system: Stenotrophomonas maltophilia; test: Bactericidal activity against Stenotrophomonas maltophilia isolate 2 with AMK-CIP-CTX-IPM-MEM-SAM-TZP resistance phenotype assessed as concentration required for >= 3 log10 CFU/ml reduction in viable bacteria in 20% heat-inactivated human serum after 1.5 hrs by liquid microdilution assay; format: functional; procedure, shortened: as §2
Acinetobacter baumannii [6] = test: Bactericidal activity against Acinetobacter baumannii isolate 3 with AMP-AMC-CFZ-CIP-IPM-SXT-TET-TOB resistance phenotype assessed as concentration required for >= 3 log10 CFU/ml reduction in viable bacteria in 20% heat-inactivated human serum after 1.5 hrs by liquid microdilution assay; format: functional; procedure, shortened: as §2
Pseudomonas aeruginosa [7] = test: Bactericidal activity against Pseudomonas aeruginosa isolate 1 with AMP-CFZ-CIP-CTX-CXM-GEN-LVX-SXT-TET resistance phenotype assessed as concentration required for >= 3 log10 CFU/ml reduction in viable bacteria in 20% heat-inactivated human serum after 1.5 hrs by liquid microdilution assay; format: functional; procedure, shortened: as §2
Staphylococcus aureus [8] = test: Antimicrobial activity against Staphylococcus aureus isolate 1 with AMC-AMP-CIP-ERY-GEN-OXA-RIF resistance phenotype at twofold the bactericidal concentration within 30 mins; format: functional, organism-based
Procedure, shortened: (§3)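 Time-kill in 10 mM sodium phosphate buffer, pH 7.4: 1 × 10^7 CFU/ml mid-log clinical isolate (10 μl) exposed at 37°C to peptide at the 1.5-h bactericidal concentration or twofold that, in 100 μl. Samples taken from 2 min onward, plated on tryptone soy agar, CFU counted after 24 h at 37°C. Killing taken as ≥3 log10 CFU/ml drop.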

[9] = system: Stenotrophomonas maltophilia; test: Antimicrobial activity against Stenotrophomonas maltophilia isolate 2 with AMK-CIP-CTX-IPM-MEM-SAM-TZP resistance phenotype assessed as assessed as time to kill at twofold bactericidal concentration; format: functional; procedure, shortened: as §3
Acinetobacter baumannii [10] = test: Antimicrobial activity against Acinetobacter baumannii isolate 3 with AMP-AMC-CFZ-CIP-IPM-SXT-TET-TOB resistance phenotype assessed as time to kill at bactericidal concentration; format: functional; procedure, shortened: as §3
Pseudomonas aeruginosa [11] = test: Antimicrobial activity against Pseudomonas aeruginosa isolate 1 with AMP-CFZ-CIP-CTX-CXM-GEN-LVX-SXT-TET resistance phenotype at bactericidal concentration after 30 mins by time kill assay; format: functional, organism-based; procedure, shortened: as §3
Pseudomonas aeruginosa [12] = test: Antimicrobial activity against Pseudomonas aeruginosa isolate 1 with AMP-CFZ-CIP-CTX-CXM-GEN-LVX-SXT-TET resistance phenotype at twofold bactericidal concentration after 10 to 30 mins by time kill assay; format: functional, organism-based; procedure, shortened: as §3
Enterococcus faecium [13] = test: Antimicrobial activity against Enterococcus faecium isolate 3 with AMP-CIP-CTX-ERY-GEN-LVX-SXT-TEC-VAN resistance phenotype assessed as time to kill at bactericidal concentration; format: functional; procedure, shortened: as §3
Enterococcus faecium [14] = test: Antimicrobial activity against Enterococcus faecium isolate 3 with AMP-CIP-CTX-ERY-GEN-LVX-SXT-TEC-VAN resistance phenotype assessed as time to kill at twofold the bactericidal concentration; format: functional, organism-based; procedure, shortened: as §3
Enterococcus faecium [15] = test: (§4) Bactericidal activity against Enterococcus faecium isolate 3 with AMP-CIP-CTX-ERY-GEN-LVX-SXT-TEC-VAN resistance phenotype assessed as concentration required for >= 3 log10 CFU/ml reduction in viable bacteria in sodium phosphate buffer at pH 7.4 after 1.5 hrs by liquid microdilution assay; format: functional; procedure, shortened: as §1
Enterococcus faecium [16] = test: Bactericidal activity against Enterococcus faecium isolate 5 with AMP-AMC-CIP-CLI-ERY-GEN-KAN-LVX-SXT-TEC-VAN resistance phenotype assessed as concentration required for >= 3 log10 CFU/ml reduction in viable bacteria in sodium phosphate buffer at pH 7.4 after 1.5 hrs by liquid microdilution assay; format: functional; procedure, shortened: as §1
Enterococcus faecium [17] = test: as §4, with “isolate 6” for “isolate 3”, “with AMP-AMC-CLI-CRO-CTX-CIP-ERY-GEN-KAN-LVX-SXT-VAN” for “with AMP-CIP-CTX-ERY-GEN-LVX-SXT-TEC-VAN”; format: functional; procedure, shortened: as §1
Staphylococcus aureus [18] = test: Bactericidal activity against Staphylococcus aureus isolate 1 with AMC-AMP-CIP-ERY-GEN-OXA-RIF resistance phenotype assessed as concentration required for >= 3 log10 CFU/ml reduction in viable bacteria in sodium phosphate buffer at pH 7.4 after 1.5 hrs by liquid microdilution assay; format: functional; procedure, shortened: as §1
Staphylococcus aureus [19] = test: Bactericidal activity against Staphylococcus aureus isolate 2 with AMC-AMP-CIP-ERY-GEN-LVX-OXA-RIF-TET resistance phenotype assessed as concentration required for >= 3 log10 CFU/ml reduction in viable bacteria in sodium phosphate buffer at pH 7.4 after 1.5 hrs by liquid microdilution assay; format: functional; procedure, shortened: as §1
Staphylococcus aureus [20] = test: Bactericidal activity against Staphylococcus aureus isolate 3 with AMC-AMP-CIP-ERY-GEN-LVX-OXA resistance phenotype assessed as concentration required for >= 3 log10 CFU/ml reduction in viable bacteria in sodium phosphate buffer at pH 7.4 after 1.5 hrs by liquid microdilution assay; format: functional; procedure, shortened: as §1
[21] = system: Stenotrophomonas maltophilia; test: Bactericidal activity against Stenotrophomonas maltophilia isolate 1 with AMK-CIP-CTX-IPM-MEM-SAM-TZP resistance phenotype assessed as concentration required for >= 3 log10 CFU/ml reduction in viable bacteria in sodium phosphate buffer at pH 7.4 after 1.5 hrs by liquid microdilution assay; format: functional; procedure, shortened: as §1
[22] = system: Stenotrophomonas maltophilia; test: Bactericidal activity against Stenotrophomonas maltophilia isolate 2 with AMK-CIP-CTX-IPM-MEM-SAM-TZP resistance phenotype assessed as concentration required for >= 3 log10 CFU/ml reduction in viable bacteria in sodium phosphate buffer at pH 7.4 after 1.5 hrs by liquid microdilution assay; format: functional; procedure, shortened: as §1
[23] = system: Stenotrophomonas maltophilia; test: Bactericidal activity against Stenotrophomonas maltophilia isolate 4 with AMK-CAZ-CIP-FEP-IPM-SAM-TZP resistance phenotype assessed as concentration required for >= 3 log10 CFU/ml reduction in viable bacteria in sodium phosphate buffer at pH 7.4 after 1.5 hrs by liquid microdilution assay; format: functional; procedure, shortened: as §1
Acinetobacter baumannii [24] = test: Bactericidal activity against Acinetobacter baumannii isolate 1 with AMP-AMC-CFZ-CIP-IPM-LVX-PIP-SXT-TET resistance phenotype assessed as concentration required for >= 3 log10 CFU/ml reduction in viable bacteria in sodium phosphate buffer at pH 7.4 after 1.5 hrs by liquid microdilution assay; format: functional; procedure, shortened: as §1
Acinetobacter baumannii [25] = test: Bactericidal activity against Acinetobacter baumannii isolate 2 with AMP-CFZ-CIP-LVX-PIP-SXT resistance phenotype assessed as concentration required for >= 3 log10 CFU/ml reduction in viable bacteria in sodium phosphate buffer at pH 7.4 after 1.5 hrs by liquid microdilution assay; format: functional; procedure, shortened: as §1
Acinetobacter baumannii [26] = test: Bactericidal activity against Acinetobacter baumannii isolate 3 with AMP-AMC-CFZ-CIP-IPM-SXT-TET-TOB resistance phenotype assessed as concentration required for >= 3 log10 CFU/ml reduction in viable bacteria in sodium phosphate buffer at pH 7.4 after 1.5 hrs by liquid microdilution assay; format: functional; procedure, shortened: as §1
Pseudomonas aeruginosa [27] = test: Bactericidal activity against Pseudomonas aeruginosa isolate 1 with AMP-CFZ-CIP-CTX-CXM-GEN-LVX-SXT-TET resistance phenotype assessed as concentration required for >= 3 log10 CFU/ml reduction in viable bacteria in sodium phosphate buffer at pH 7.4 after 1.5 hrs by liquid microdilution assay; format: functional; procedure, shortened: as §1

Substance	Activity (Pseudomonas aeruginosa [1]) [µM]	Activity (Pseudomonas aeruginosa [2]) [µM]	Activity (Enterococcus faecium [3]) [µM]	Activity (Staphylococcus aureus [4]) [µM]	Activity [5] [µM]	Activity (Acinetobacter baumannii [6]) [µM]	Activity (Pseudomonas aeruginosa [7]) [µM]	Activity (Staphylococcus aureus [8])	Time [9] [min]	Time (Acinetobacter baumannii [10])	Activity (Pseudomonas aeruginosa [11])	Activity (Pseudomonas aeruginosa [12])	Time (Enterococcus faecium [13]) [min]	Activity (Enterococcus faecium [14])	Activity (Enterococcus faecium [15]) [µM]	Activity (Enterococcus faecium [16]) [µM]	Activity (Enterococcus faecium [17]) [µM]	Activity (Staphylococcus aureus [18]) [µM]	Activity (Staphylococcus aureus [19]) [µM]	Activity (Staphylococcus aureus [20]) [µM]	also measured
H-FLPLIGRVLSGIL-NH2 [TEMPORIN A]	48	96	48	48	>192	>193	>194	inactive	2	>=30 min	inactive	Active	5	inactive	12	12	12	12	12	12	Activity [21]: 48 µM; Activity [22]: 12 µM; Activity [23]: 96 µM; Activity (Acinetobacter baumannii [24]): 24 µM; Activity (Acinetobacter baumannii [25]): 12 µM; Activity (Acinetobacter baumannii [26]): 12 µM; Activity (Pseudomonas aeruginosa [27]): 48 µM
H-IIGPVLGLVGSALGGLLKKI-NH2 [BOMBININ H2]	16	8	64	64	128	128	128	inactive	2	2 min	inactive	Active	5	inactive	4	8	4	16	16	8	Activity [21]: 4 µM; Activity [22]: 4 µM; Activity [23]: 16 µM; Activity (Acinetobacter baumannii [24]): 8 µM; Activity (Acinetobacter baumannii [25]): 4 µM; Activity (Acinetobacter baumannii [26]): 8 µM; Activity (Pseudomonas aeruginosa [27]): 16 µM
H-FFPVIGRILNGIL-NH2 [TEMPORIN G]	48	48	48	96	>192	>193	>194	Active	2	>=30 min	inactive	Active	5	inactive	6	6	6	24	12	12	Activity [21]: 12 µM; Activity [22]: 3 µM; Activity [23]: >96 µM; Activity (Acinetobacter baumannii [24]): 12 µM; Activity (Acinetobacter baumannii [25]): 6 µM; Activity (Acinetobacter baumannii [26]): 6 µM; Activity (Pseudomonas aeruginosa [27]): 48 µM
H-LLPIVGNLLKSLL-NH2	48	48	48	96	192	192	192	Active	2	>=30 min	inactive	Active	5	inactive	12	12	12	48	48	12	Activity [21]: 24 µM; Activity [22]: 3 µM; Activity [23]: 48 µM; Activity (Acinetobacter baumannii [24]): 24 µM; Activity (Acinetobacter baumannii [25]): 6 µM; Activity (Acinetobacter baumannii [26]): 6 µM; Activity (Pseudomonas aeruginosa [27]): 48 µM
